The source of these data is ChEMBL document CHEMBL1142114, “Kaurane diterpenoids from Isodon excisus inhibit LPS-induced NF-kappaB activation and NO production in macrophage RAW264.7 cells” (J Nat Prod, 2007).

In general, IC50 refers to the concentration that gives 50% inhibition.

What all share (assay type): functional, cell-based
Test [1] has as its system RAW264.7. Put plainly: Inhibition of NF-kappaB activation in LPS-stimulated RAW264.7 cells at 10 uM after 24 hrs. The conditions noted are these: Mus musculus. The essentials:
(§1)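 RAW264.7 cells transfected with a reporter plasmid carrying eight kappaB elements driving secreted alkaline phosphatase, seeded 5 × 10^4 cells/well. After 3 h at 37 °C, cells were given compound (0.1–10 µM) plus LPS 1 µg/mL for 24 h. SEAP activity was read at 405 nm with p-nitrophenyl phosphate substrate in diethanolamine/MgCl2/L-homoarginine buffer. IC50 is relative to vehicle control, mean ± SD of three experiments.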

In test [2] the test system is RAW264.7. Put plainly: Inhibition of NF-kappaB activation in LPS-stimulated RAW264.7 cells after 24 hrs. The conditions noted are these: Mus musculus, RAW264.7, 24 h. The gist of the method:
as §1

The test system of test [3] is RAW264.7. Put plainly: Inhibition of NO production in LPS-stimulated RAW264.7 cells after 24 hrs. The following applies: Mus musculus, RAW264.7, 24 h. The gist of the method: (§2)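 RAW264.7 cells (1 × 10^5/well) were stimulated with LPS 1 µg/mL for 24 h with or without compound (0.1, 0.3, 1, 3, 10 µM). Nitrite in the culture supernatant was measured with Griess reagent. The remaining cells were checked for viability by MTT. IC50 is relative to vehicle control, mean ± SD of three separate experiments.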

Test [4] concerns RAW264.7. Put plainly: Inhibition of NO production in LPS-stimulated RAW264.7 cells at 10 uM after 24 hrs. The conditions noted are these: Mus musculus. The gist of the method: as §2

Active and inactive are the calls of the source. The rule behind the calls is not given here.

Regarding `C=C1[C@@H]2C[C@H](OC(C)=O)[C@@H]3[C@](C2)(C[C@H](O)[C@@H]2C(C)(C)[C@@H](OC(C)=O)C[C@H](O)[C@]23C)[C@@H]1O` [INFLEXARABDONIN A], the result in the test on RAW264.7 [1] and with RAW264.7 [4] was inactive. Further, the IC50 in the test on RAW264.7 [2] and in the test with RAW264.7 [3] was more than 10000 nM throughout.
Consider `C=C1C(=O)[C@]23C[C@H]1C[C@H](OC(C)=O)[C@H]2[C@@]1(C)[C@H]([C@@H](O)C3)C(C)(C)[C@@H](OC(C)=O)C[C@@H]1O` [INFLEXINOL], for which the values for the IC50 with RAW264.7 [2] and in the test with RAW264.7 [3] were 440 nM and 940 nM, respectively.
For `C=C1C(=O)[C@]23C[C@H]1C[C@H](O)[C@H]2[C@]1(C)CC[C@H](OC(C)=O)C(C)(C)[C@H]1[C@@H](O)C3` [INFLEXANIN A] the same measures were 400 nM and 630 nM.
For `C=C1C(=O)[C@]23C[C@H]1C[C@H](OC(C)=O)[C@H]2[C@@]1(C)[C@H]([C@@H](O)C3)C(C)(C)[C@@H](O)C[C@@H]1O` [EXCISUSIN D] the same measures were 3210 nM and 2890 nM.
For `C=C1C(=O)[C@]23C[C@H]1C[C@H](O)[C@H]2[C@@]1(C)[C@H]([C@@H](O)C3)C(C)(C)[C@@H](OC(C)=O)C[C@@H]1O` [INFLEXANIN B] the same measures were 1820 nM and 2520 nM.
Take `C=C1C(=O)[C@]23C[C@H]1C[C@H](O)[C@H]2[C@]1(C)CCC(=O)C(C)(C)[C@H]1[C@@H](O)C3` [INFLEXARABDONIN I]: the IC50 in the test with RAW264.7 [2] was determined as 1150 nM; in the test on RAW264.7 [3], 1240 nM.
For `C=C1C(=O)[C@@]23CC(=O)[C@@H]4C(C)(C)[C@@H](OC(C)=O)C[C@H](O)[C@@]4(C)[C@@H]2[C@@H](OC(C)=O)C[C@@H]1C3` [INFLEXIN], the IC50 in the test with RAW264.7 [2] amounted to 230 nM; with RAW264.7 [3], 690 nM.
Consider `C=C1C(=O)[C@@]23CC[C@H]4[C@@](C)(CCC(=O)[C@@]4(C)COC(C)=O)[C@@H]2[C@@H](O)C[C@@H]1C3` [EXCISUSIN E], for which the figures for the IC50 in the test with RAW264.7 [2] and in the test on RAW264.7 [3] were 1020 nM and 1360 nM, respectively.
For `C=C1C(=O)[C@@]23CC[C@@H]4[C@](C)(CO)[C@@H](OC(C)=O)CC[C@@]4(C)[C@@H]2[C@@H](O)C[C@@H]1C3` [EXCISUSIN A] the same measures were 900 nM and 670 nM.
For `C=C1C(=O)[C@@]23CC[C@@H]4C(C)(C)[C@@H](OC(C)=O)C[C@H](O)[C@@]4(C)[C@@H]2[C@@H](O)C[C@@H]1C3` [EXCISUSIN B] the same measures were 260 nM and 560 nM.
`C=C1C(=O)[C@@]23CC[C@@H]4C(C)(C)[C@@H](OC(C)=O)C[C@H](O)[C@@]4(C)[C@@H]2[C@@H](OC(C)=O)C[C@@H]1C3` [INFLEXARABDONIN G]: the IC50 in the test on RAW264.7 [2] was found to be 240 nM; in the test on RAW264.7 [3] it was 480 nM.
In the test on RAW264.7 [3], `N=C(N)NN` [PIMAGEDINE] came in with an IC50 of 32200 nM.
With `C=C1[C@@H]2C[C@H](O)[C@H]3[C@]4(C)CC[C@@H](O)[C@@](C)(COC(C)=O)[C@H]4CC[C@]3(C2)[C@@H]1O` [EXCISUSIN C], the outcome with RAW264.7 [1] and in the test with RAW264.7 [4] was inactive. For the same compound, the IC50 with RAW264.7 [2] and in the test with RAW264.7 [3] was more than 10000 nM in each case.
As to `C=C1C(=O)O[C@@H]2C3O[C@]3(C)CC/C=C(\C)CC[C@@H]12` (stereo not given in full), the IC50 with RAW264.7 [2] came out at 1150 nM.
